The text below walks through data of ChEMBL document CHEMBL3817733, “Discovery of a novel small molecule agonist scaffold for the APJ receptor” (Bioorg Med Chem, 2016).

Calls of active or inactive are those of the source. No cut-off for these calls is given here. Bounds are passed on as bounds.

Usually EC50 stands for the concentration giving half of the maximal effect. What is called Emax is the greatest response seen or fitted, relative to the assay's reference. For orientation: Ki means a dissociation constant, usually derived from enzyme kinetics or from competition with a known ligand. Lower therefore signals tighter binding.

For experiment [1], the target named is T1, Apelin receptor (Homo sapiens, UniProt P35414).
T1 sequence (P35414 whole entry): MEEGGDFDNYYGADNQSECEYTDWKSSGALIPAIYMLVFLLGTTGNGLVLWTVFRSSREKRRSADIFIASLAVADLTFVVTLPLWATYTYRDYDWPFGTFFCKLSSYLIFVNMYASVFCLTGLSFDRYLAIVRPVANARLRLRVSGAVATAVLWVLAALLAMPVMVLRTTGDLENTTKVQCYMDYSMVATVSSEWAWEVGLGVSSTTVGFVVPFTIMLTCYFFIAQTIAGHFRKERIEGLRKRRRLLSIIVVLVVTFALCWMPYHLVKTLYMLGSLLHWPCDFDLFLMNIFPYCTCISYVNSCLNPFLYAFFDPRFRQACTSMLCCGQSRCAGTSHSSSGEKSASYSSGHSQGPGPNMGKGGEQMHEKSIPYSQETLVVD
Description: Agonist activity at human APJ receptor expressed in cells c-expressing Galphaq16 assessed as calcium mobilization by FLIPR assay. The class given is functional, cell-based. The essentials: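 Human APJ-Gαq16 stable cells lifted non-enzymatically, plated 30,000/well, grown 24 h at 37 C to confluence. Loaded with Calcium 5 dye in HBSS with 20 mM HEPES, 1% BSA, 10 µM probenecid, 1 h at 37 C. FLIPR Tetra read ~17 sec baseline, then added agonist at 10x; pyr-apelin-13 as reference.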
On the technique in general: Calcium flux is commonly read through the fluorescence of an indicator in the cells.

The target of experiment [2] is Neurotensin receptor type 1 (Rattus norvegicus) (UniProt P20789). Description: Agonist activity at rat NTS1 receptor expressed in CHOK1 cells assessed as calcium mobilization by FLIPR assay. As to conditions: CHO-K1. It counts as functional, cell-based.
Sequence of Neurotensin receptor type 1 (Rattus norvegicus) (P20789 whole entry): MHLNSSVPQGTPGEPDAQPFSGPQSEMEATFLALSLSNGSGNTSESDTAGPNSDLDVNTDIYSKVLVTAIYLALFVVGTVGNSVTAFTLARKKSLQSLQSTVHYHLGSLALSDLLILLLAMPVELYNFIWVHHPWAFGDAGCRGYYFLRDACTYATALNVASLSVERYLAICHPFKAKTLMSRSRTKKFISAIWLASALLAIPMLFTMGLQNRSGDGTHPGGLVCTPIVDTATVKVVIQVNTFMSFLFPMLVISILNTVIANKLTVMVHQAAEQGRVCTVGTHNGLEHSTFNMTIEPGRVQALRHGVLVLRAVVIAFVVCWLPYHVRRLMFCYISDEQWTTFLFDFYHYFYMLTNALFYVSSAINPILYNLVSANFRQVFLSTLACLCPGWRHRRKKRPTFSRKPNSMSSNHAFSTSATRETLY
The target is the same in experiment [3]. Put plainly: Antagonist activity against rat NTS1 receptor expressed in CHOK1 cells assessed as calcium mobilization by FLIPR assay. The settings on record: CHO-K1. It counts as functional, cell-based.
Experiment [4] has as its target T2, Neurotensin receptor type 2 (Rattus norvegicus) (UniProt Q63384).
T2 sequence (whole entry): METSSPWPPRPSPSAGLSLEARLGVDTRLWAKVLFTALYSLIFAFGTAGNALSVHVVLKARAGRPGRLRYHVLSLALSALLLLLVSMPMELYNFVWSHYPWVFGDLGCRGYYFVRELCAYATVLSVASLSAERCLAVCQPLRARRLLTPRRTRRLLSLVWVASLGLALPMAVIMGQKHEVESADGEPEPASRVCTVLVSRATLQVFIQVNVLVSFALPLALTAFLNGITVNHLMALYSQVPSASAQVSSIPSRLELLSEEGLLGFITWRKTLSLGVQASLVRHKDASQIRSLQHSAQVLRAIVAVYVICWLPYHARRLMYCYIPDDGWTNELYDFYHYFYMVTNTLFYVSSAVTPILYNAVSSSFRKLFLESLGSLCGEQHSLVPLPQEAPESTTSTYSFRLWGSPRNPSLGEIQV
Description: (§1) Partial agonist activity at rat NTS2 receptor expressed in CHOK1 cells assessed as calcium mobilization by FLIPR assay. The settings on record: CHO-K1. The class given is functional, cell-based.

In experiment [5] the target is T1, Apelin receptor. Put plainly: Displacement of [125I]-apelin13 from human APJ receptor expressed in CHOK1 cell membranes after 2 hrs by scintillation counting. Also noted: species or system CHO-K1. Background: In a radioligand displacement assay an active substance lowers the binding of a labelled ligand.
The target in experiment [6] is T3, Neurotensin receptor type 2 (Rattus norvegicus, UniProt Q63384).
T3 sequence (Q63384 whole entry): T2 sequence (whole entry)
The description is as §1. The class given is functional, cell-based, CHO-K1.

As for `COc1cccc(OC)c1-c1cc(C(=O)N2CC[C@H](C(=O)O)C2)nn1-c1ccc(F)cc1`, the EC50 at Apelin receptor [1] was greater than 30 µM.
In the case of `COc1cccc(OC)c1-c1cc(C(=O)NC(CC(=O)O)C2CCCCC2)nn1-c1ccc(F)cc1` (single isomer, unassigned), the result in experiment [2] and in experiment [3] was inactive. The Emax in experiment [4] was 57%.
As for `COc1cccc(OC)c1-c1cc(C(=O)N[C@H](C(=O)NCC(=O)O)C2CCCCC2)nn1-c1ccc(F)cc1`, the EC50 on Apelin receptor [1] is greater than 30 µM.
The same measure, in the same setting: to `COc1cccc(OC)c1-c1cc(C(=O)NC2(C(=O)O)CCCCC2)nn1-c1ccc(F)cc1` belongs greater than 30 µM.
For the compound `COc1cccc(OC)c1-c1cc(C(=O)N[C@H](CC(=O)O)CC(C)C)nn1-c1ccc(F)cc1`, the EC50 on Apelin receptor [1] came to 9.4 µM. Moreover, the Ki on Apelin receptor [5] stood at 0.6 µM.
Consider `COc1cccc(OC)c1-c1cc(C(=O)N[C@H](C(=O)NCc2ccccc2)C2CCCCC2)nn1-c1ccc(F)cc1`, for which, on Apelin receptor [1], the EC50 is greater than 30 µM.
Still for that read-out and setting: to `COc1cccc(OC)c1-c1cc(C(=O)N[C@H](C(=O)N(C)C)C2CCCCC2)nn1-c1ccc(F)cc1` belongs greater than 30 µM.
Still for that read-out and setting: to `COc1cccc(OC)c1-c1cc(C(=O)Nc2ccccc2C(=O)O)nn1-c1ccc(F)cc1` belongs greater than 30 µM; to `COc1cccc(OC)c1-c1cc(C(=O)NCC2CCCCC2)nn1-c1ccc(F)cc1`, greater than 30 µM.
Turning to `COc1cccc(OC)c1-c1cc(C(=O)N[C@@H](CCC2CCCCC2)CC(=O)O)nn1-c1ccc(F)cc1`, the outcome in experiment [2] and in experiment [3] was inactive. Also, the EC50 in experiment [6] came out at 3.41 µM. Also, the Emax in experiment [4] worked out at 23%.
With `COc1cccc(OC)c1-c1cc(C(=O)N[C@H](C(=O)NO)C2CCCCC2)nn1-c1ccc(F)cc1`, the EC50 at Apelin receptor [1] is greater than 30 µM.
The same measure, in the same setting: to `COc1cccc(OC)c1-c1cc(C(=O)N[C@@H](CC(C)C)C(=O)O)nn1-c1ccc(F)cc1` belongs greater than 30 µM; to `COc1cccc(OC)c1-c1cc(C(=O)N[C@H](C(=O)O)c2ccccc2)nn1-c1ccc(F)cc1`, greater than 30 µM; to `COc1cccc(OC)c1-c1cc(C(=O)N[C@@H](CCCCNC(=O)OC(C)(C)C)C(=O)O)nn1-c1ccc(F)cc1`, greater than 30 µM.
On the same count and under the same terms, to `COc1cccc(OC)c1-c1cc(C(=O)N[C@@H](CCCCN)C(=O)O)nn1-c1ccc(F)cc1` belongs greater than 30 µM.
On the same count and under the same terms, to `COC(=O)CNC(=O)[C@@H](NC(=O)c1cc(-c2c(OC)cccc2OC)n(-c2ccc(F)cc2)n1)C1CCCCC1` belongs greater than 30 µM; to `COc1cccc(OC)c1-c1cc(C(=O)N[C@H]2CC[C@H](C(=O)O)CC2)nn1-c1ccc(F)cc1`, greater than 30 µM; to `COC(=O)[C@@H](NC(=O)c1cc(-c2c(OC)cccc2OC)n(-c2ccc(F)cc2)n1)C1CCCCC1`, greater than 30 µM.
Turning to `COc1cccc(OC)c1-c1cc(C(=O)NC2(C(=O)O)C3CC4CC(C3)CC2C4)nn1-c1ccc(F)cc1` (configuration not stated), the EC50 at Apelin receptor [1] was greater than 30 µM.
Turning to `COc1cccc(OC)c1-c1cc(C(=O)N[C@@H](C(=O)O)C2CCCCC2)nn1-c1ccc(F)cc1`, the EC50 on Apelin receptor [1] was greater than 30 µM.
For `COc1cccc(OC)c1-c1cc(C(=O)N[C@@H](CCc2ccccc2)CC(=O)O)nn1-c1ccc(F)cc1`, the EC50 on Apelin receptor [1] came out at 3 µM. The compound further registered a Ki at Apelin receptor [5] of 3 µM.
With `COc1cccc(OC)c1-c1cc(C(=O)N[C@@H](CCC(N)=O)C(=O)O)nn1-c1ccc(F)cc1`, the EC50 on Apelin receptor [1] was greater than 30 µM.
Still for that read-out and setting: to `COc1cccc(OC)c1-c1cc(C(=O)N[C@@H](Cc2ccccc2)C(=O)O)nn1-c1ccc(F)cc1` belongs greater than 30 µM; to `Cc1cc(C(=O)N[C@H](C(=O)O)C2CCCCC2)nn1-c1ccc(F)cc1`, greater than 30 µM.
Still for that read-out and setting: to `COc1cccc(OC)c1-c1cc(C(=O)N[C@H](C(=O)O)C(C)C)nn1-c1ccc(F)cc1` belongs greater than 30 µM; to `COc1cccc(O)c1-c1cc(C(=O)N[C@H](C(=O)O)C2CCCCC2)nn1-c1ccc(F)cc1`, greater than 30 µM; to `COc1cccc(OC)c1-c1cc(C(=O)N[C@H](C(N)=O)C2CCCCC2)nn1-c1ccc(F)cc1`, greater than 30 µM.
The same measure, in the same setting: to `COc1cccc(OC)c1-c1cc(C(=O)N[C@H](C(=O)O)C2CCCCC2)n(-c2ccc(F)cc2)n1` belongs greater than 30 µM; to `O=C(N[C@H](C(=O)O)C1CCCCC1)c1cc(-c2c(O)cccc2O)n(-c2ccc(F)cc2)n1`, greater than 30 µM.
Consider `O=C(N[C@H](C(=O)O)C1CCCCC1)c1cc(-c2ccccc2)n(-c2ccc(F)cc2)n1`, for which, at Apelin receptor [1], the EC50 is greater than 30 µM.
